In ChEMBL document CHEMBL2407064 (J Med Chem, 2013):
pEC50, pIC50: −log10 of the molar value. Activity calls are given as the source filed them. No cut-off for these calls is given here.

Experiments:
Mus musculus [1] = assay: Antidepressant-like activity in BALB/cJ mouse assessed as decrease in immobility time at 20 mg/kg, ip administered 30 mins before test measured for 6 mins by forced swimming test; assay type: functional, organism-based; design: dose 20 mg/kg
Summary of the method: (§1)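 Male BALB/cJ mice, 8–10 weeks old. Drugs dissolved in water and given i.p. or orally at 10 ml/kg, 30 min before the trial. Sertraline 20 mg/kg was the positive control. Each mouse was placed in a glass cylinder with 12 cm of 23 ± 1 °C water, and immobility (floating) was timed over a 6 min trial. ANOVA with Fisher's LSD; n = 9–10/group.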

Mus musculus [2] = assay: Antidepressant-like activity in BALB/cJ mouse assessed as decrease in immobility time at 1 mg/kg, ip administered 30 mins before test measured for 6 mins by forced swimming test; assay type: functional, organism-based; design: dose 1 mg/kg; summary of the method: as §1
[3] = target: T1, Acetylcholine receptor; alpha1/beta1/delta/gamma (Homo sapiens) (UniProt P02708+P07510+P11230+Q07001); assay: Antagonist activity at alpha1beta1gammadelta nAChR in human TE671/RD cells assessed as inhibition of carbamylcholine-induced 86Rb+ ion efflux preincubated for 10 mins by liquid scintillation counting analysis; assay type: cell-based
Mus musculus [4] = assay: Antidepressant-like activity in BALB/cJ mouse assessed as decrease in immobility time at 1 mg/kg, po administered 30 mins before test measured for 6 mins by forced swimming test; assay type: functional, organism-based; design: dose 1 mg/kg; summary of the method: as §1
[5] = target: T1, Acetylcholine receptor; alpha1/beta1/delta/gamma (Homo sapiens); assay: Agonist activity at alpha1beta1gammadelta nAChR in human TE671/RD cells assessed as stimulation of 86Rb+ ion efflux after 5 mins by liquid scintillation counting analysis; assay type: cell-based
Summary of the method: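 Human TE671/RD cells, which natively express muscle-type α1β1γδ nAChRs, maintained at low passage (1–26) and split 1/300 weekly. 86Rb+ efflux. Agonism given as EC50 with efficacy normalized to carbamylcholine.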

Mus musculus [6] = assay: Antidepressant-like activity in BALB/cJ mouse assessed as decrease in immobility time at 1 to 10 mg/kg, ip administered 30 mins before test measured for 6 mins by forced swimming test; assay type: functional, organism-based; summary of the method: as §1
[7] = target: T2, Neuronal acetylcholine receptor; alpha3/alpha6/beta2/beta3 (Homo sapiens, UniProt P17787+P32297+Q05901+Q15825); assay: Antagonist activity at human alpha6/alpha3beta2beta3 nAChR expressed in human SHEP1 cells assessed as inhibition of carbamylcholine-induced 86Rb+ ion efflux preincubated for 10 mins by liquid scintillation counting analysis; assay type: cell-based
[8] = target: T2, Neuronal acetylcholine receptor; alpha3/alpha6/beta2/beta3; assay: Agonist activity at human alpha6/alpha3beta2beta3 nAChR expressed in human SHEP1 cells assessed as stimulation of 86Rb+ ion efflux after 5 mins by liquid scintillation counting analysis; assay type: cell-based
Mus musculus [9] = assay: Toxicity in BALB/cJ mouse assessed as occurrence of tremor at 5 mg/kg, ip; assay type: organism-based; design: dose 5 mg/kg, route intraperitoneal; details: in vivo
Mus musculus [10] = assay: Toxicity in BALB/cJ mouse assessed as sedative effect at 5 mg/kg, ip; assay type: organism-based; design: dose 5 mg/kg, route intraperitoneal; details: in vivo
Mus musculus [11] = assay: Toxicity in BALB/cJ mouse assessed as mortality at 10 mg/kg, ip; assay type: organism-based; design: dose 10 mg/kg, route intraperitoneal; details: in vivo
Salmonella typhimurium [12] = assay: Genotoxicity in Salmonella typhimurium TA1537 up to 3 x 10^5 uM by Ames test; assay type: toxicity, organism-based; details: salmonella enterica subsp. enterica serovar typhimurium
Salmonella typhimurium [13] = assay: Genotoxicity in Salmonella typhimurium TA1537 up to 3 x 10^5 uM by Ames test in presence of liver S9 fraction; assay type: toxicity, organism-based; details: salmonella enterica subsp. enterica serovar typhimurium
[14] = target: T3, Neuronal acetylcholine receptor; alpha4/beta2 (Homo sapiens, UniProt P17787+P43681); assay: Antagonist activity at human alpha4beta2 nACHR expressed in human SHEP1 cells assessed as inhibition of carbamylcholine-induced 86Rb+ ion efflux preincubated for 10 mins by liquid scintillation counting analysis; assay type: cell-based
Salmonella typhimurium [15] = assay: Genotoxicity in Salmonella typhimurium TA1537 at 50 to 100 uM by Ames test in presence of liver S9 fraction; assay type: toxicity, organism-based; details: salmonella enterica subsp. enterica serovar typhimurium, s9, 100 µM
Summary of the method: (§2)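 Bacterial reverse mutation (Ames) test in TA98, TA100, TA1535 and TA1537 strains, with and without liver S9 metabolic activation. Test concentrations 5, 10, 50 and 100 μM.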

CYP2C9 = CYP2C9 (Homo sapiens, UniProt P11712); assay: Inhibition of CYP2C9 (unknown origin) at 10 uM relative to control; assay type: ADME
Summary of the method: (§3)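 Inhibition of CYP1A, CYP2C9, CYP2C19, CYP2D6 and CYP3A isoforms measured in the presence of 10 μM test compound, expressed as percent inhibition.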

Salmonella typhimurium [16] = assay: Genotoxicity in Salmonella typhimurium TA1537 at 5 to 10 uM by Ames test in presence of liver S9 fraction; assay type: toxicity, organism-based; details: salmonella enterica subsp. enterica serovar typhimurium, s9, 10 µM
Salmonella typhimurium [17] = assay: Genotoxicity in Salmonella typhimurium TA98 at 5 to 100 uM by Ames test; assay type: toxicity, organism-based; details: salmonella enterica subsp. enterica serovar typhimurium; summary of the method: as §2
Salmonella typhimurium [18] = assay: Genotoxicity in Salmonella typhimurium TA1535 at 5 to 100 uM by Ames test; assay type: toxicity, organism-based; details: salmonella enterica subsp. enterica serovar typhimurium; summary of the method: as §2
Salmonella typhimurium [19] = assay: Genotoxicity in Salmonella typhimurium TA100 at 5 to 100 uM by Ames test; assay type: toxicity, organism-based; details: salmonella enterica subsp. enterica serovar typhimurium; summary of the method: as §2
Plasma [20] = assay: Plasma protein binding in CD-1 mouse at 10 uM; assay type: ADME, cell-free
Summary of the method: (§4)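 Plasma protein binding measured in human and CD-1 mouse plasma at 10 μM test compound, given as percent bound.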

Salmonella typhimurium [21] = assay: Genotoxicity in Salmonella typhimurium TA98 at 5 to 100 uM by Ames test in presence of liver S9 fraction; assay type: toxicity, organism-based; details: salmonella enterica subsp. enterica serovar typhimurium, s9, 100 µM; summary of the method: as §2
hERG (KCNH2) [22] = target: T4, hERG (KCNH2) (Homo sapiens, UniProt Q12809); assay: Inhibition of human ERG at 0.1 uM relative to control
Summary of the method: (§5)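 Human ERG inhibition tested at three concentrations (0.1, 1 and 10 μM), expressed as percent inhibition.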

CYP3A = assay: Inhibition of CYP3A (unknown origin) at 10 uM relative to control; assay type: ADME; details: human; summary of the method: as §3
Caco-2 [23] = assay: Permeability from basolateral to apical side in human Caco2 cells at pH 7.4; assay type: ADME, cell-based; details: caco-2, pH 7.4
Summary of the method: (§6)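 Bidirectional Caco-2 monolayer permeability, apical-to-basolateral and basolateral-to-apical, at pH 7.4 on both sides. Run with and without the P-gp inhibitor verapamil. Apparent permeability given in cm/s.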

[24] = Metabolic stability in human hepatocytes assessed as compound remaining at 1 uM after 2 hrs; assay type: ADME, cell-based, Hepatocyte; details: read-out: Stability
Summary of the method: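 Cryopreserved human hepatocytes incubated with 1 μM test compound for 2 h. Percent parent compound remaining unchanged was measured.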

Caco-2 [25] = assay: Permeability from apical to basolateral side in human Caco2 cells at pH 7.4; assay type: ADME, cell-based; details: caco-2, pH 7.4; summary of the method: as §6
[26] = target: T3, Neuronal acetylcholine receptor; alpha4/beta2; assay: Agonist activity at human alpha4beta2 nACHR expressed in human SHEP1 cells assessed as stimulation of 86Rb+ ion efflux after 5 mins by liquid scintillation counting analysis; assay type: cell-based
Salmonella typhimurium [27] = assay: Genotoxicity in Salmonella typhimurium TA1535 at 5 to 100 uM by Ames test in presence of liver S9 fraction; assay type: toxicity, organism-based; details: salmonella enterica subsp. enterica serovar typhimurium, s9, 100 µM; summary of the method: as §2
hERG (KCNH2) [28] = target: T4, hERG (KCNH2); assay: Inhibition of human ERG at 10 uM relative to control; summary of the method: as §5
CYP2C19 = CYP2C19 (Homo sapiens, UniProt P33261); assay: Inhibition of CYP2C19 (unknown origin) at 10 uM relative to control; assay type: ADME; summary of the method: as §3
CYP2D6 = CYP2D6 (Homo sapiens, UniProt P10635); assay: Inhibition of CYP2D6 (unknown origin) at 10 uM relative to control; assay type: ADME; summary of the method: as §3
Salmonella typhimurium [29] = assay: Genotoxicity in Salmonella typhimurium TA100 at 5 to 100 uM by Ames test in presence of liver S9 fraction; assay type: toxicity, organism-based; details: salmonella enterica subsp. enterica serovar typhimurium, s9, 100 µM; summary of the method: as §2
Salmonella typhimurium [30] = assay: Genotoxicity in Salmonella typhimurium TA1537 at 5 to 100 uM by Ames test; assay type: toxicity, organism-based; details: salmonella enterica subsp. enterica serovar typhimurium; summary of the method: as §2
[31] = Metabolic stability in CD-1 mouse liver microsomes assessed as compound remaining at 0.1 uM after 1 hr; assay type: ADME, Microsome; details: CD-1, liver microsomes; read-out: Stability
Summary of the method: (§7)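 Human or CD-1 mouse liver microsomes incubated with 0.1 μM test compound for 1 h. Percent parent compound remaining unchanged was measured.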

hERG (KCNH2) [32] = target: T4, hERG (KCNH2); assay: Inhibition of human ERG at 1 uM relative to control; summary of the method: as §5
[33] = Metabolic stability in human liver microsomes assessed as compound remaining at 0.1 uM after 1 hr; assay type: ADME, Microsome; details: read-out: Stability; summary of the method: as §7
Plasma [34] = assay: Plasma protein binding in human at 10 uM; assay type: ADME, cell-free; summary of the method: as §4
[35] = Chemical stability of the compound at room temperature; assay type: physicochemical

T2 sequence (P17787 whole entry): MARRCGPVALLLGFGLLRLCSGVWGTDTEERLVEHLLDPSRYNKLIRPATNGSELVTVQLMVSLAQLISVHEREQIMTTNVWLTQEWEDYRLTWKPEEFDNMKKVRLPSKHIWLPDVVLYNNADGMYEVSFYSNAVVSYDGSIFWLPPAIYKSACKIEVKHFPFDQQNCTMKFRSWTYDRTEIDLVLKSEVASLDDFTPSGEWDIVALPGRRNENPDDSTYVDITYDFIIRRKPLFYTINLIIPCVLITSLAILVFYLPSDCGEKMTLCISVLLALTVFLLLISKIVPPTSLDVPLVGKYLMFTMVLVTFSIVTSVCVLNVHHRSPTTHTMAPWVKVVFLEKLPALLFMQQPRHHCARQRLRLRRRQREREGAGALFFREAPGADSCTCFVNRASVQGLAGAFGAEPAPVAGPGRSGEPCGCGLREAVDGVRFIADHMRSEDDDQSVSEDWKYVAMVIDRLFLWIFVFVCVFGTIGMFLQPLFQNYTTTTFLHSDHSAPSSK
T2 sequence (P32297 whole entry): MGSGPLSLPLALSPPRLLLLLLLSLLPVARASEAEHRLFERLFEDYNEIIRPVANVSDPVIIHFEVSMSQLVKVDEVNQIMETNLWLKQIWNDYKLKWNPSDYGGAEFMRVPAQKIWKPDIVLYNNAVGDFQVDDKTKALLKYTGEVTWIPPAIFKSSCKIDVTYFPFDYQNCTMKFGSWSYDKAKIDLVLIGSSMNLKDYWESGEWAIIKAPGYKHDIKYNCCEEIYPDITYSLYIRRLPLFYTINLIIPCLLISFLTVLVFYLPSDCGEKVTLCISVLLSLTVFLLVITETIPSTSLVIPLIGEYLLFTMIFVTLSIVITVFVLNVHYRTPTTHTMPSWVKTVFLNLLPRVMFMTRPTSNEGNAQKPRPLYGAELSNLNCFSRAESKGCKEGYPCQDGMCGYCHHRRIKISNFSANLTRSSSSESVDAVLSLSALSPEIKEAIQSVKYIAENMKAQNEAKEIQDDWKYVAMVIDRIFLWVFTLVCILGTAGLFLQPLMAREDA
T2 sequence (Q15825 whole entry): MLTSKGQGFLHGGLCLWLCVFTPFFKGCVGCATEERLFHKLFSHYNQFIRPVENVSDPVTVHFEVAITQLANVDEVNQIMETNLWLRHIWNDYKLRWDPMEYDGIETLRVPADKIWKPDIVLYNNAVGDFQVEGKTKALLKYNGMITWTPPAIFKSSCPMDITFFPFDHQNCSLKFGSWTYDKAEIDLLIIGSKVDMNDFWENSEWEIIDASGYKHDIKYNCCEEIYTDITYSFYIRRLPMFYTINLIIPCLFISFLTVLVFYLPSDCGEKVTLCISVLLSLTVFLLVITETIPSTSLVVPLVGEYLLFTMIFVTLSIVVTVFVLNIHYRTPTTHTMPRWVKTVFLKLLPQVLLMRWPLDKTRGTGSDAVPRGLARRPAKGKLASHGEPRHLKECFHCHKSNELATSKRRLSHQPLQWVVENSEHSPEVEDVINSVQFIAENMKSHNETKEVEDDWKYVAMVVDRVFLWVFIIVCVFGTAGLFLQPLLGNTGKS
T2 sequence (Q05901 whole entry): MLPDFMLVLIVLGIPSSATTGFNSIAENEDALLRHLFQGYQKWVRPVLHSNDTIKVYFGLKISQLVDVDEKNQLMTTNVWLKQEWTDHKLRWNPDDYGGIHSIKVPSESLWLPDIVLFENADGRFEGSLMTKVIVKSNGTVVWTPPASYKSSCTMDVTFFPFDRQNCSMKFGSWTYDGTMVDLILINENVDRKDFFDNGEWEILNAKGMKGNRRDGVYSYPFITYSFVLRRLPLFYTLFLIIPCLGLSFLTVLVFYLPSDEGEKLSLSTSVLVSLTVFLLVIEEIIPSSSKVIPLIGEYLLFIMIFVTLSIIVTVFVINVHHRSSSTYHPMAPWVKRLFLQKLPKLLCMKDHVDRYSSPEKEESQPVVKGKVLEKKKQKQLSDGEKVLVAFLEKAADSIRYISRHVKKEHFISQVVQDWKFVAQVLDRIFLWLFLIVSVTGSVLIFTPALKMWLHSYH
T4 sequence (Q12809 whole entry): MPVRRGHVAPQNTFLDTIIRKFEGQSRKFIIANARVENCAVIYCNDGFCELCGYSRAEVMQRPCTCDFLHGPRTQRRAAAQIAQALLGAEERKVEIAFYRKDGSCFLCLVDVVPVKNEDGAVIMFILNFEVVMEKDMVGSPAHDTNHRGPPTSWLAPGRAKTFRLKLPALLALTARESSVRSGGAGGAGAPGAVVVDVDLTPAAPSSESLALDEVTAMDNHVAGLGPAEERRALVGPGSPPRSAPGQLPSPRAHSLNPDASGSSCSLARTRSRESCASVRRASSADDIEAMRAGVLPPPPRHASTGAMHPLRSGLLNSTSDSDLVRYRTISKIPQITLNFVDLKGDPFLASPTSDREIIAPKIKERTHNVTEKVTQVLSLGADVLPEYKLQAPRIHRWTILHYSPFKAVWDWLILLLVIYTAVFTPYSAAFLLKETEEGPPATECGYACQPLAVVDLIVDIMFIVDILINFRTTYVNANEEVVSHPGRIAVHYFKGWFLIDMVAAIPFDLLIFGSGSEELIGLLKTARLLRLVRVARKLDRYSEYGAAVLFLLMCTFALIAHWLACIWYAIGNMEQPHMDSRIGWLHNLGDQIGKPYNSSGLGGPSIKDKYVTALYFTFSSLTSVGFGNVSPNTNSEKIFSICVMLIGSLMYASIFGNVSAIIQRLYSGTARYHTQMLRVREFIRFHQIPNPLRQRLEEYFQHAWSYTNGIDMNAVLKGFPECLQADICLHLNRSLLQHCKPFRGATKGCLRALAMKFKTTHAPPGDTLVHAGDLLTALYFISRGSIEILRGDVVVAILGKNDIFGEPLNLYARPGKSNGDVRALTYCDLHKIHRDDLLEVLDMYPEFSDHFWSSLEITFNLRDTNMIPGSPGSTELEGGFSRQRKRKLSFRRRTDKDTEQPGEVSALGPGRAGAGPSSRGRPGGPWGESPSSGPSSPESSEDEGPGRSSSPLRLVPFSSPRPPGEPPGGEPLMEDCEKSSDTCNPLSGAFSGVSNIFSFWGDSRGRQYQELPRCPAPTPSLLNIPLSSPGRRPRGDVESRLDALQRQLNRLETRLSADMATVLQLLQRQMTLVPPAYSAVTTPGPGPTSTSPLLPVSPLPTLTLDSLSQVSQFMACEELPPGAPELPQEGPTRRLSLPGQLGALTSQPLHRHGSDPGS
T3 sequence (P17787 whole entry): as the sequence (P17787 whole entry) above
T3 sequence (P43681 whole entry): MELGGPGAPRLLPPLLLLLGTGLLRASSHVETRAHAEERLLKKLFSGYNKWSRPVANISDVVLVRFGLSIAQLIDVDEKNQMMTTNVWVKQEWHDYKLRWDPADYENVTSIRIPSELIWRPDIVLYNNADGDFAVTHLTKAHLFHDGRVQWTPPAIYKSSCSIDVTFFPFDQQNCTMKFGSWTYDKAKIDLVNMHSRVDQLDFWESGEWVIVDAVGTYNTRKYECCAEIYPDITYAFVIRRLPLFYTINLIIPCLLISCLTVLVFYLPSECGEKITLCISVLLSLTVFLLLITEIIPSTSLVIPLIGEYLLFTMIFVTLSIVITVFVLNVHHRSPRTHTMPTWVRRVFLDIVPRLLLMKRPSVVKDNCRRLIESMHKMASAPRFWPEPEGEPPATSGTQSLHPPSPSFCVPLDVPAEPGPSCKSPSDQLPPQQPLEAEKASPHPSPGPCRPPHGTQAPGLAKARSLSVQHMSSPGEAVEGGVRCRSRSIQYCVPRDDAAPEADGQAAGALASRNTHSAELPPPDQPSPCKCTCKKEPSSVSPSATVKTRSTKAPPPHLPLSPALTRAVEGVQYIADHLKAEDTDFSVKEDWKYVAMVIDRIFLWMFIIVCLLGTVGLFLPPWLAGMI
CYP2C19, sequence (P33261 whole entry): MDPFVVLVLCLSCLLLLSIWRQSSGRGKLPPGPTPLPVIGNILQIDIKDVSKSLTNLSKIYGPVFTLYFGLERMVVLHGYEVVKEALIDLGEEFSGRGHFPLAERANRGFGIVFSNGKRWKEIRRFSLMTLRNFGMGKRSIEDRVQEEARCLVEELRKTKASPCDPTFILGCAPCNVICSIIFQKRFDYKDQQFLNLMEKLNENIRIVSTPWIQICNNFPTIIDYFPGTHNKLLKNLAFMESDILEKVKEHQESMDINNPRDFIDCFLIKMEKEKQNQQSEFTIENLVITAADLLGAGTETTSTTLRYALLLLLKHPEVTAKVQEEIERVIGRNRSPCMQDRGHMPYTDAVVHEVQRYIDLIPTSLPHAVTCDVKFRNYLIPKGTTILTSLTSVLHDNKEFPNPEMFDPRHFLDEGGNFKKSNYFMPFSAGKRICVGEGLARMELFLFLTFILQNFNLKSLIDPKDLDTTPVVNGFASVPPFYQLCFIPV
CYP2D6, sequence (P10635 whole entry): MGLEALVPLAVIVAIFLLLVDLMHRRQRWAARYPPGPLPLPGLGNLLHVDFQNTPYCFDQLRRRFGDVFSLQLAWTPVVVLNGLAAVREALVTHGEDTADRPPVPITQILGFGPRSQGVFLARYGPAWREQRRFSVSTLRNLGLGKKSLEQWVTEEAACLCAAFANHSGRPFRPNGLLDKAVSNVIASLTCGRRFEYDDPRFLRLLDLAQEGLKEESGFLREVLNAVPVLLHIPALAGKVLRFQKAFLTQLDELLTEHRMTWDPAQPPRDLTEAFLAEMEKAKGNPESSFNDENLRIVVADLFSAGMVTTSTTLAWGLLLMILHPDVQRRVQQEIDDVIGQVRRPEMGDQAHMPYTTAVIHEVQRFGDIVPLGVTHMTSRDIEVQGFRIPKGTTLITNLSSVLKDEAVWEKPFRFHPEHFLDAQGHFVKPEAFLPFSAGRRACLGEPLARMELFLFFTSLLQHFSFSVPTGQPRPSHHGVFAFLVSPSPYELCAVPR

Q: For CN[C@H]1CC[C@@H](c2ccc(Cl)c(Cl)c2)c2ccccc21, which Activity (Mus musculus [1]) is on record?
A: Active

Q: Which results are given for COCC[C@H]1C[C@@H]1c1cncc(OC[C@@H]2CCCN2C)c1?
A: Activity (Mus musculus [2]): Active; inhibition [3]: inactive; Activity (Mus musculus [4]): Active; Activity [5]: Active

Q: Which Activity (Mus musculus [6]) does the source give for COCC[C@H]1C[C@@H]1c1cncc(OC[C@@H]2CCCN2)c1 here?
A: inactive

Q: What about the pIC50 [7] of the same compound?
A: 6.65

Q: And the pEC50 [8]?
A: 7.29

Q: And the inhibition [3]?
A: inactive

Q: What about the Activity [5] of the same compound?
A: Active

Q: For COCC[C@H]1C[C@@H]1c1cncc(OC[C@H]2CCNC2)c1.O=C(O)C(F)(F)F (single isomer, unassigned), which Activity (Mus musculus [9]) is on record?
A: Toxic

Q: What about the Activity (Mus musculus [10]) of the same compound?
A: Toxic

Q: And the Activity (Mus musculus [11])?
A: Toxic

Q: And the inhibition [3]?
A: inactive

Q: What about the Activity [5] of the same compound?
A: Active

Q: With COCC[C@H]1C[C@@H]1c1cncc(OC[C@@H]2CCCN2C)c1.O=C(O)C(O)C(O)C(=O)O as the compound, how does the Activity (Salmonella typhimurium [12]) read?
A: Non-toxic

Q: What about the Activity (Salmonella typhimurium [13]) of the same compound?
A: Non-toxic

Q: With COCC[C@H]1C[C@@H]1c1cncc(OC[C@@H]2CCN2)c1 as the compound, how does the pIC50 [7] read?
A: 8.01

Q: What about the pEC50 [8] of the same compound?
A: 8.13

Q: With COCC[C@H]1C[C@@H]1c1cncc(OC[C@@H]2CCCN2C)c1.O=C(O)C(F)(F)F as the compound, how does the pIC50 [14] read?
A: 7.70

Q: And the Activity (Salmonella typhimurium [15])?
A: Toxic

Q: What about the inhibition at 10 µM (CYP2C9) of the same compound?
A: 30%

Q: What about the Activity (Salmonella typhimurium [16]) of the same compound?
A: Non-toxic

Q: What about the Activity (Salmonella typhimurium [17]) of the same compound?
A: Non-toxic

Q: And the Activity (Salmonella typhimurium [18])?
A: Non-toxic

Q: What about the Activity (Salmonella typhimurium [19]) of the same compound?
A: Non-toxic

Q: And the PPB (Plasma [20])?
A: 11%

Q: What about the Activity (Salmonella typhimurium [21]) of the same compound?
A: Non-toxic

Q: And the inhibition at 0.1 µM (hERG (KCNH2) [22])?
A: 4%

Q: What about the pIC50 [7] of the same compound?
A: 7.62

Q: And the inhibition at 10 µM (CYP3A)?
A: 10%

Q: What about the permeability (Caco-2 [23]) of the same compound?
A: 18.4 ×10⁻⁶ cm/s

Q: What about the remaining at 2 h, 1 µM [24] of the same compound?
A: 85.7%

Q: And the permeability (Caco-2 [25])?
A: 90.9 ×10⁻⁶ cm/s

Q: And the pEC50 [26]?
A: 7.84

Q: And the Activity (Salmonella typhimurium [27])?
A: Non-toxic

Q: And the pEC50 [8]?
A: 8.05

Q: What about the inhibition at 10 µM (hERG (KCNH2) [28]) of the same compound?
A: 23%

Q: And the inhibition at 10 µM (CYP2C19)?
A: 21%

Q: And the inhibition at 10 µM (CYP2D6)?
A: 44%

Q: And the Activity (Salmonella typhimurium [29])?
A: Non-toxic

Q: What about the Activity (Salmonella typhimurium [30]) of the same compound?
A: Non-toxic

Q: What about the remaining at 1 h, 0.1 µM [31] of the same compound?
A: 90.1%

Q: What about the inhibition at 1 µM (hERG (KCNH2) [32]) of the same compound?
A: 7%

Q: And the remaining at 1 h, 0.1 µM [33]?
A: 103%

Q: And the PPB (Plasma [34])?
A: 31%

Q: What about the Stability [35] of the same compound?
A: Stable
